In brackets after ≈: the same amount, converted by molar mass. Activity calls are given as the source filed them.
Assays:
Listeria monocytogenes [1] = test: Antimicrobial activity against Listeria monocytogenes clinical isolate at 50 ug/disk incubated for 20 +/- 4 hrs by agar disk diffusion method; format: functional; settings: read-out: DIZ
Method in brief: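 Disk diffusion on MH agar with 5% horse blood, seeded by swab from a 0.5 McFarland suspension. Discs held 50 μg compound from a 5 g/L DMSO solution, with a DMSO-only control disc. Aerobic incubation at 35 ± 2 °C for 20 ± 4 h; inhibition zone diameter read.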

Pseudomonas aeruginosa = test: Antimicrobial activity against Pseudomonas aeruginosa clinical isolate at 50 ug/disk incubated for 20 +/- 4 hrs by agar disk diffusion method; format: functional; settings: read-out: DIZ
Method in brief: (§1)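 Agar disk diffusion on Mueller-Hinton agar swab-seeded from a 0.5 McFarland inoculum (about 10^8 CFU/ml). Cellulose discs got 50 μg compound (10 μl of 5 g/L in DMSO); a 10 μL DMSO disc was the control. Incubated aerobically at 35 ± 2 °C for 20 ± 4 h, then growth-inhibition diameters measured.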

Proteus vulgaris = test: Antimicrobial activity against Proteus vulgaris clinical isolate at 50 ug/disk incubated for 20 +/- 4 hrs by agar disk diffusion method; format: functional; settings: read-out: DIZ; method in brief: as §1
[2] = Cytotoxicity against human NHFB cells assessed as decrease in cell viability in MTT assay; format: cell-based
Method in brief: (§2)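 Cell viability was measured by MTT on a robotic screening platform. Residual viability was expressed as a percentage of the mean viable cells in DMSO-treated controls. Under 25-30% viability was considered cytotoxic, and IC50 values were derived.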

Enterococcus faecium [3] = test: Antimicrobial activity against Enterococcus faecium AUS0004 at 50 ug/disk incubated for 20 +/- 4 hrs by agar disk diffusion method; format: functional; settings: read-out: DIZ; method in brief: as §1
Escherichia coli [4] = test: Antimicrobial activity against Escherichia coli BW25113 at 10 mM/disk incubated for 20 +/- 4 hrs by agar disk diffusion method; format: functional; settings: read-out: DIZ
Escherichia coli [5] = test: Antimicrobial activity against TolC deficient Escherichia coli BW25113 by broth microdilution method; format: functional
Method in brief: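 MIC by broth microdilution per EUCAST guidelines, in E. coli BW25113 and its previously described deletion derivative.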

Clostridium perfringens = test: Antimicrobial activity against Clostridium perfringens clinical isolate by broth microdilution method; format: functional
Method in brief: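 MIC by broth microdilution following EUCAST guidelines; values or ranges from three independent experiments. MICs were determined only where the disk diffusion inhibition diameter was at least 9 mm.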

Escherichia coli [6] = test: Antimicrobial activity against Escherichia coli clinical isolate at 50 ug/disk incubated for 20 +/- 4 hrs by agar disk diffusion method; format: functional; settings: read-out: DIZ; method in brief: as §1
Enterococcus faecium [7] = test: Antimicrobial activity against Enterococcus faecium HM1070 at 50 ug/disk incubated for 20 +/- 4 hrs by agar disk diffusion method; format: functional; settings: read-out: DIZ; method in brief: as §1
Staphylococcus aureus [8] = test: Antimicrobial activity against Staphylococcus aureus clinical isolate at 50 ug/disk incubated for 20 +/- 4 hrs by agar disk diffusion method; format: functional; settings: read-out: DIZ; method in brief: as §1
[9] = test system: Staphylococcus epidermidis; test: Antimicrobial activity against Staphylococcus epidermidis clinical isolate by broth microdilution method; format: functional
Method in brief: (§3)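 MICs were set by broth microdilution following EUCAST guidelines, from three independent experiments reported as values or ranges. MICs were measured only where disk-diffusion inhibition diameters were 9 mm or more.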

Staphylococcus aureus [10] = test: Antimicrobial activity against Staphylococcus aureus ATCC 29213 at 50 ug/disk incubated for 20 +/- 4 hrs by agar disk diffusion method; format: functional; settings: read-out: DIZ; method in brief: as §1
Listeria monocytogenes [11] = test: Antimicrobial activity against Listeria monocytogenes clinical isolate by broth microdilution method; format: functional; method in brief: as §3
Kocuria rhizophila = test: Antimicrobial activity against Kocuria rhizophila clinical isolate at 50 ug/disk incubated for 20 +/- 4 hrs by agar disk diffusion method; format: functional; settings: read-out: DIZ; method in brief: as §1
Morganella morganii = test: Antimicrobial activity against Morganella morganii EB8clinical isolate at 50 ug/disk incubated for 20 +/- 4 hrs by agar disk diffusion method; format: functional; settings: EB8, read-out: DIZ; method in brief: as §1
Enterobacter cloacae = test: Antimicrobial activity against Enterobacter cloacae clinical isolate at 50 ug/disk incubated for 20 +/- 4 hrs by agar disk diffusion method; format: functional; settings: read-out: DIZ; method in brief: as §1
NCI-H727 = test: Cytotoxicity against human NCI-H727 cells assessed as decrease in cell viability in MTT assay; format: cell-based; method in brief: as §2
Streptococcus pyogenes = test: Antimicrobial activity against Streptococcus pyogenes clinical isolate at 50 ug/disk incubated for 20 +/- 4 hrs by agar disk diffusion method; format: functional; settings: read-out: DIZ
Method in brief: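 Plates of MH + 5% horse blood were swabbed with a 0.5 McFarland inoculum and received discs with 50 μg compound (from 5 g/L in DMSO) plus a 10 μL DMSO control disc. Incubation at 35 ± 2 °C aerobically with 5% CO2 for 20 ± 4 h, then zone diameters measured.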

Escherichia coli [12] = test: Antimicrobial activity against TolC deficient Escherichia coli BW25113 by agar disk diffusion method; format: functional
[13] = test system: Mycobacteroides abscessus; test: Antimicrobial activity against Mycobacterium abscessus clinical isolate by broth microdilution method; format: functional; method in brief: as §3
Enterococcus faecium [14] = test: Synergistic antimicrobial activity against Enterococcus faecium AUS0004 assessed as DIZ at 50 ug/disk incubated for 20 +/- 4 hrs in presence of gentamicin by agar disk diffusion method (reference value: 17 millimeter); format: functional; settings: read-out: DIZ
Enterococcus faecalis = test: Synergistic antimicrobial activity against Enterococcus faecalis ATCC 29212 assessed as DIZ at 50 ug/disk incubated for 20 +/- 4 hrs in presence of erythromycin by agar disk diffusion method (reference value: 20 millimeter); format: functional; settings: read-out: DIZ
Listeria monocytogenes [15] = test: Synergistic antimicrobial activity against Listeria monocytogenes clinical isolate assessed as DIZ at 50 ug/disk incubated for 20 +/- 4 hrs in presence of moxalactam by agar disk diffusion method (reference value: 13 millimeter); format: functional; settings: read-out: DIZ
Enterococcus faecium [16] = test: Synergistic antimicrobial activity against Enterococcus faecium AUS0004 assessed as DIZ at 50 ug/disk incubated for 20 +/- 4 hrs in presence of ampicillin by agar disk diffusion method (reference value: 6 millimeter); format: functional; settings: read-out: DIZ
Listeria monocytogenes [17] = test: Synergistic antimicrobial activity against Listeria monocytogenes clinical isolate assessed as DIZ at 50 ug/disk incubated for 20 +/- 4 hrs in presence of fosfomycin by agar disk diffusion method (reference value: 6 millimeter); format: functional; settings: read-out: DIZ
Enterococcus faecium [18] = test: Synergistic antimicrobial activity against Enterococcus faecium AUS0004 assessed as DIZ at 50 ug/disk incubated for 20 +/- 4 hrs in presence of streptomycin by agar disk diffusion method (reference value: 22 millimeter); format: functional; settings: read-out: DIZ
Enterococcus faecium [19] = test: Synergistic antimicrobial activity against Enterococcus faecium AUS0004 assessed as DIZ at 50 ug/disk incubated for 20 +/- 4 hrs in presence of imipenem by agar disk diffusion method (reference value: 6 millimeter); format: functional; settings: read-out: DIZ

O=C(Nc1nnc(-c2ccc(F)cc2)o1)c1ccc(Cl)cc1
zone of inhibition at 50 µg/disc (Listeria monocytogenes [1]): 13 mm
zone of inhibition at 50 µg/disc (Pseudomonas aeruginosa): 6 mm
zone of inhibition at 50 µg/disc (Proteus vulgaris): 6 mm
IC50 [2]: > 25 µM
zone of inhibition at 50 µg/disc (Enterococcus faecium [3]): 6 mm
zone of inhibition at 10000 µM (Escherichia coli [4]): 6 mm
MIC (Escherichia coli [5]): 2 µM (≈ 0.635 µg/mL)
MIC (Clostridium perfringens): 4 µg/mL (≈ 12.6 µM)
zone of inhibition at 50 µg/disc (Escherichia coli [6]): 6 mm
zone of inhibition at 50 µg/disc (Enterococcus faecium [7]): 8 mm
zone of inhibition at 50 µg/disc (Staphylococcus aureus [8]): 17 mm
MIC [9]: 0.5 to 4 µg/mL (≈ 1.57 to 12.6 µM)
zone of inhibition at 50 µg/disc (Staphylococcus aureus [10]): 12 mm
MIC (Listeria monocytogenes [11]): 4 µg/mL (≈ 12.6 µM)
zone of inhibition at 50 µg/disc (Kocuria rhizophila): 11 mm
zone of inhibition at 50 µg/disc (Morganella morganii): 6 mm
zone of inhibition at 50 µg/disc (Enterobacter cloacae): 6 mm
IC50 (NCI-H727): 18 µM
zone of inhibition at 50 µg/disc (Streptococcus pyogenes): 6 mm
diameter of the inhibition zone (DIZ) (Escherichia coli [12]): 13 mm
MIC [13]: 64 µg/mL (≈ 201 µM)

O=C(Nc1nnc(-c2ccc(C(F)(F)F)cc2)o1)c1ccc(Cl)nc1
zone of inhibition at 50 µg/disc (Enterococcus faecium [14]): 25 mm
zone of inhibition at 50 µg/disc (Enterococcus faecalis): 23 mm
zone of inhibition at 50 µg/disc (Listeria monocytogenes [1]): 31 mm
zone of inhibition at 50 µg/disc (Pseudomonas aeruginosa): 6 mm
zone of inhibition at 50 µg/disc (Proteus vulgaris): 8 mm
IC50 [2]: > 25 µM
zone of inhibition at 50 µg/disc (Enterococcus faecium [3]): 23 mm
zone of inhibition at 10000 µM (Escherichia coli [4]): 6 mm
MIC (Escherichia coli [5]): 1 µM (≈ 0.369 µg/mL)
MIC (Clostridium perfringens): 4 µg/mL (≈ 10.8 µM)
zone of inhibition at 50 µg/disc (Escherichia coli [6]): 6 mm
zone of inhibition at 50 µg/disc (Enterococcus faecium [7]): 24 mm
zone of inhibition at 50 µg/disc (Listeria monocytogenes [15]): 30 mm
zone of inhibition at 50 µg/disc (Staphylococcus aureus [8]): 30 mm
zone of inhibition at 50 µg/disc (Enterococcus faecium [16]): 24 mm
zone of inhibition at 50 µg/disc (Listeria monocytogenes [17]): 29 mm
MIC [9]: 1 to 2 µg/mL (≈ 2.71 to 5.42 µM)
zone of inhibition at 50 µg/disc (Staphylococcus aureus [10]): 22 mm
MIC (Listeria monocytogenes [11]): 8 µg/mL (≈ 21.7 µM)
zone of inhibition at 50 µg/disc (Kocuria rhizophila): 28 mm
zone of inhibition at 50 µg/disc (Morganella morganii): 6 mm
zone of inhibition at 50 µg/disc (Enterobacter cloacae): 6 mm
IC50 (NCI-H727): > 25 µM
zone of inhibition at 50 µg/disc (Streptococcus pyogenes): 10 mm
zone of inhibition at 50 µg/disc (Enterococcus faecium [18]): 26 mm
diameter of the inhibition zone (DIZ) (Escherichia coli [12]): 23.6 mm
MIC [13]: 16 to 32 µg/mL (≈ 43.4 to 86.8 µM)
zone of inhibition at 50 µg/disc (Enterococcus faecium [19]): 24 mm

O=C(Nc1ncc(-c2ccc(F)cc2)o1)c1ccc(Cl)cc1
zone of inhibition at 50 µg/disc (Enterococcus faecium [14]): 18 mm
zone of inhibition at 50 µg/disc (Enterococcus faecalis): 20 mm
zone of inhibition at 50 µg/disc (Listeria monocytogenes [1]): 17 mm
zone of inhibition at 50 µg/disc (Pseudomonas aeruginosa): 6 mm
zone of inhibition at 50 µg/disc (Proteus vulgaris): 10 mm
IC50 [2]: > 25 µM
zone of inhibition at 50 µg/disc (Enterococcus faecium [3]): 12 mm
zone of inhibition at 10000 µM (Escherichia coli [4]): 6 mm
MIC (Clostridium perfringens): inactive
zone of inhibition at 50 µg/disc (Escherichia coli [6]): 6 mm
zone of inhibition at 50 µg/disc (Enterococcus faecium [7]): 13 mm
zone of inhibition at 50 µg/disc (Listeria monocytogenes [15]): 17 mm
zone of inhibition at 50 µg/disc (Staphylococcus aureus [8]): 20 mm
zone of inhibition at 50 µg/disc (Enterococcus faecium [16]): 13 mm
zone of inhibition at 50 µg/disc (Listeria monocytogenes [17]): 15 mm
MIC [9]: 0.25 µg/mL (≈ 0.789 µM)
zone of inhibition at 50 µg/disc (Staphylococcus aureus [10]): 16 mm
MIC (Listeria monocytogenes [11]): 32 to 64 µg/mL (≈ 101 to 202 µM)
zone of inhibition at 50 µg/disc (Kocuria rhizophila): 18 mm
zone of inhibition at 50 µg/disc (Morganella morganii): 6 mm
zone of inhibition at 50 µg/disc (Enterobacter cloacae): 6 mm
zone of inhibition at 50 µg/disc (Streptococcus pyogenes): 6 mm
zone of inhibition at 50 µg/disc (Enterococcus faecium [18]): 21 mm
diameter of the inhibition zone (DIZ) (Escherichia coli [12]): 11.33 mm
MIC [13]: inactive
zone of inhibition at 50 µg/disc (Enterococcus faecium [19]): 13 mm

O=C(Nc1nnc(-c2ccc(C(F)(F)F)cc2)o1)c1cccc(Cl)c1
zone of inhibition at 50 µg/disc (Enterococcus faecium [14]): 25 mm
zone of inhibition at 50 µg/disc (Enterococcus faecalis): 24 mm
zone of inhibition at 50 µg/disc (Listeria monocytogenes [1]): 28 mm
zone of inhibition at 50 µg/disc (Pseudomonas aeruginosa): 6 mm
zone of inhibition at 50 µg/disc (Proteus vulgaris): 6 mm
IC50 [2]: > 25 µM
zone of inhibition at 50 µg/disc (Enterococcus faecium [3]): 21 mm
zone of inhibition at 10000 µM (Escherichia coli [4]): 6 mm
MBC (Escherichia coli [5]): 16 µM (≈ 5.88 µg/mL)
MIC (Escherichia coli [5]): 0.25 µM (≈ 0.0919 µg/mL)
MIC (Clostridium perfringens): 2 to 4 µg/mL (≈ 5.44 to 10.9 µM)
zone of inhibition at 50 µg/disc (Escherichia coli [6]): 6 mm
zone of inhibition at 50 µg/disc (Enterococcus faecium [7]): 23 mm
zone of inhibition at 50 µg/disc (Listeria monocytogenes [15]): 33 mm
zone of inhibition at 50 µg/disc (Staphylococcus aureus [8]): 28 mm
zone of inhibition at 50 µg/disc (Enterococcus faecium [16]): 24 mm
zone of inhibition at 50 µg/disc (Listeria monocytogenes [17]): 30 mm
MIC [9]: 0.0625 to 0.25 µg/mL (≈ 0.17 to 0.68 µM)
zone of inhibition at 50 µg/disc (Staphylococcus aureus [10]): 24 mm
MIC (Listeria monocytogenes [11]): 8 µg/mL (≈ 21.8 µM)
zone of inhibition at 50 µg/disc (Kocuria rhizophila): 30 mm
zone of inhibition at 50 µg/disc (Morganella morganii): 6 mm
zone of inhibition at 50 µg/disc (Enterobacter cloacae): 6 mm
IC50 (NCI-H727): 10 µM
zone of inhibition at 50 µg/disc (Streptococcus pyogenes): 9 mm
zone of inhibition at 50 µg/disc (Enterococcus faecium [18]): 26 mm
diameter of the inhibition zone (DIZ) (Escherichia coli [12]): 21.3 mm
MIC [13]: 32 to 64 µg/mL (≈ 87 to 174 µM)
zone of inhibition at 50 µg/disc (Enterococcus faecium [19]): 24 mm
